Source: PubChem (several laboratories)
PfG6PD inh: PfG6PD (Plasmodium falciparum) enzyme inhibition | inhibition, % at 20 µM | PfGluPho enzyme, NADPH resazurin-diaphorase fluorescence | 0.78% of 350,000 active | AID 504690;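 active = inhibition reaching at least a set limit at 20 µM in the primary screen, cut at about 59% in these data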;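 also: 0% = DMSO wells with substrate and 100% = DMSO wells lacking glucose-6-phosphate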
Diaph act CS: activates diaphorase or chemically reduces, flagging diaphorase assay artifacts; Diaphorase/resazurin coupled assay, resorufin fluorescence, 16 min; stronger effect = higher value; 1 = vehicle wells, 0 = NADH-free wells; activation factor at 20 µM; 0.005% of 190,000 active;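 active = diaphorase activity raised at least twofold by the compound at 20 µM; inactive = activation factor below 2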
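Material: Purified diaphorase enzyme from Clostridium kluyveri | Buffer or medium: 50 mM HEPES pH 7.4 with 4.542 mM MgCl2, 0.005% Tween 20 | Times: 16 min enzyme reaction, ambient temperature | Signal: Red resorufin fluorescence at 544/590 nm excitation/emission | Measure: Increased resorufin signal from activators or reducing compounds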
Diaphorase inh: counter-screen for diaphorase-based assays: diaphorase inhibitors and chemical oxidizers; diaphorase resazurin-to-resorufin fluorescence, NADH, 16 min; bacterial (C. kluyveri) enzyme, not human; AID 1217; 0.69% of 190,000 active; inhibition, % at 20 µM;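 active = primary screen inhibition at 20 µM above a set limit, cut at about 50% in these data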;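 also: plate controls were DMSO with full reaction for no effect and wells lacking NADH for full effect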
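controls = No-NADH positive control and DMSO neutral control | system = Clostridium kluyveri diaphorase enzyme | timing = reaction incubation of 16 min at room temperature | signal = resorufin fluorescence 544/590 nm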
Lmaj promast: reduces viability of Leishmania major promastigotes | 9% of 200,000 active | AID 1063 | inhibition, % at 10 µM | resazurin fluorescence viability;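 also: promastigotes grown with compound for 44 hours at 28 °C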
DTT redox prof: compounds producing H2O2 with reducing agent – biochemical, NIH compound library profiling, artefact control for MLSCN library redox annotation, primary screen; DTT-dependent redox cycling H2O2, phenol red/HRP absorbance; 100% = 100 µM peroxide control, 0% = buffer; activation, % at 10 µM; 0.03% of 200,000 active;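 active = activation of at least 50% relative to the plate's high and low controls in the primary single-dose screen; inactive = activation below 50%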;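 also: compound incubated with DTT at 0.8 mM final as the reducing agent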
G6PDH counter: L. mesenteroides G6PDH inhibition counter-screen | Purified L. mesenteroides G6PDH, diaphorase/resazurin coupled fluorescence, 45 min | inhibition, % at 5 µM | 0.12% of 200,000 active
Starred values were filed as active, the others as inactive; · = no result shown. The full list was thinned out, with hits kept by preference. Rule as the data show it, unless noted: active = inhibition above about 50%; inactive = the rest.

SMILES	PfG6PD inh	Diaph act CS	Diaphorase inh	Lmaj promast	DTT redox prof	G6PDH counter
COc1ccc(C(=O)CSc2n[nH]c(-c3ccco3)n2)cc1	-20	0.8	20	-4	-3	2
O=C(N/N=C1\C/C(=N\NC(=O)c2ccncc2)c2ccccc21)c1ccncc1	6	0.7	29	73*	-2	37
CSc1nnc2n(Cc3ccccc3)c(=O)c3c4c(sc3n12)COC(C(C)C)C4 (stereo not drawn)	·	0.8	20	5	0	8
Cc1nn(CCC#N)c2nc(-c3ccccc3)cc(C(F)(F)F)c12	18	0.9	5	20	0	21
O=C1C=C(c2ccc3c(c2)OCCO3)C[C@@H](c2ccc(F)cc2)C1	8	·	·	·	·	·
COC(=O)C(C)N(C(=O)c1ccc(C(=O)c2ccccc2)cc1)c1c(C)cccc1C (stereo not drawn)	0	0.8	19	99*	0	4
CCOc1ccc(CCNC(=O)COC(=O)c2ccccc2O)cc1OCC	-6	0.9	11	82*	0	-2
CN(C)c1nc(OCCNC(=O)COc2ccccc2Cl)nc(N(C)C)n1	-5	0.9	12	31	-1	8
O=C(O)c1ccccc1NS(=O)(=O)c1cccc2cccnc12	1	0.9	10	-1	-1	-2
O=C(Cc1cccc(C(F)(F)F)c1)NCC(=O)Nc1cc(Cl)ccc1Cl	26	·	·	·	·	·
CN(C)S(=O)(=O)c1ccc(C(=O)NCC(=O)N/N=C/c2cccs2)cc1	-3	1.1	-8	39	-1	4
Cc1ccc(C(=O)Oc2csc(=S)n2C(=O)c2ccc(C)cc2)cc1	60*	0.7	29	-5	-3	5
CN(CC(=O)Nc1cccc(Cl)c1)S(=O)(=O)c1ccc2c(c1)n(C)c(=O)c(=O)n2C	-11	·	·	·	·	·
CCNC(=O)/C(=C\c1ccccc1)NC(=O)/C=C/c1ccccc1	-12	1	2	85*	·	3
COc1ccc(S(=O)(=O)N2CCC(C(=O)Nc3ccc4c(c3)OCCO4)CC2)cc1OC	0	0.9	9	2	0	1
CCCN1CNC(=S)N(c2cc(C)ccc2C)C1	4	0.8	19	-8	2	10
O=C(N(c1ccccc1)c1ccccc1)N(c1ccccc1)c1ccccc1	-13	·	·	·	·	·
NC(=O)CC(NC(=O)Cc1cccc2ccccc12)c1ccc(N2CCc3ccccc3C2)c([N+](=O)[O-])c1 (stereo not drawn)	12	·	·	·	·	·
O=C(NCCCN1CCOCC1)c1ccc(Br)s1	-9	1	-4	4	1	3
COc1ccc(OC)c(C(c2nnnn2Cc2ccco2)N2CCN(C)CC2)c1 (stereo not drawn)	2	0.9	8	9	0	10
COc1ccc(/C=N/Nc2nc(-c3cccc(S(=O)(=O)N4CCCC4)c3)cs2)c(OC)c1	6	0.9	12	69*	0	-8
O=C(/C=C/c1ccc(Cl)cc1)NC(=S)NN1CCCCC1c1cccnc1 (stereo not drawn)	·	0.7	27	91*	0	4
N=c1c2c(-c3ccccc3)c(-c3ccccc3)n(Cc3ccco3)c2ncn1Cc1ccco1	2	1	-2	100*	2	5
CC(NC(=S)Nc1c(Br)cccc1OC(F)F)C(C)(C)C (stereo not drawn)	14	1	5	60*	0	3
Cc1cc(C)nc(-n2nc(C)cc2Nc2ccccc2)n1	2	1.1	-7	52*	-3	9
SMILES	PfG6PD inh	Diaph act CS	Diaphorase inh	Lmaj promast	DTT redox prof	G6PDH counter
CC1CCN(C(=O)c2ncn(Cc3ccccc3)c2C(=O)N2CCC(C)CC2)CC1	3	·	·	·	·	·
NC(=O)c1sc2nc3c(c(-c4ccco4)c2c1N)CCC3	9	0.2	81*	4	0	-4
COc1cccc(NC(=S)N/N=C2\CC3CCC2(C)C3(C)C)c1 (stereo not drawn)	-1	0.9	7	89*	-1	5
Nc1c(Cl)ncnc1N/N=C/c1ccccn1	29	0.5	46	100*	0	0
CCOC(=O)C(NC(=O)c1ccc(OC)cc1)(N1CCCC1=O)C(F)(F)F (stereo not drawn)	1	0.9	5	-3	0	-2
Cc1ccc(OCC(=O)NC2CCSc3ccccc32)cc1 (stereo not drawn)	-11	·	·	·	·	·
COc1ccccc1C(=O)Nc1ccc2c(c1)nc1n2CCN(Cc2ccccc2)C1	3	0.9	7	21	0	-13
CN(CC(=O)Nc1ccccc1Br)C(=O)c1ccc(-c2ccc(Cl)cc2)o1	14	·	·	·	·	·
Cc1cc(C)nc(SCc2ccc(C(=O)N/N=C/c3ccc(C(=O)O)cc3)cc2)n1	-5	0.8	17	-3	-1	-1
OCCNc1c2ccccc2nc2ccccc12	2	0.9	13	100*	-1	9
Clc1cccc(CN2CCC(Cc3ccccc3)CC2)c1	4	1	0	86*	-5	7
Cc1ccc(C)c(OC(=O)c2cccc(S(=O)(=O)N3CCN(C)CC3)c2)c1	0	·	·	·	·	·
COc1ccccc1C(C)NCC(=O)Nc1ccccc1C(F)(F)F (stereo not drawn)	4	1	2	60*	0	18
CC(=O)Nc1ccc(S(=O)(=O)N2c3ccccc3NC(=O)CC2C)c(Cl)c1 (stereo not drawn)	1	·	·	·	·	·
CC1CCCN(C(=O)CN2C(=O)CSc3ccc(S(=O)(=O)N4CCOCC4)cc32)C1 (stereo not drawn)	-10	·	·	·	·	·
O=C(C1CCCO1)N1CCN(C(=S)Nc2cc(F)cc(F)c2)CC1 (stereo not drawn)	9	·	·	·	·	·
C#CCOCCOCCOCCNc1nc(N2CCN(C(=O)CCCCCCCCCCNC(=O)[C@H]([C@@H](C)CC)n3cc(CCCCN=C(N)N)nn3)CC2)nc(N2CCN(C(=O)CCCCCCCCCCNC(=O)[C@H](CO)n3cc(CCCCCN)nn3)CC2)n1	64*	·	·	·	·	·
CCOC(=O)C1=C(C)NC(C)=C(C(=O)OCC)C1c1ccc(O)cc1	-7	0.9	13	13	-1	4
O=C(Nc1cccc(NC(=O)c2ccco2)c1)c1ccc2c(c1)OCO2	1	0.9	10	81*	3	2
CCCN1CCC(NCc2cn(C)nc2-c2ccc(Oc3ccccc3)cc2)CC1	-17	·	·	·	·	·
N#CCSc1nc2c(sc(=S)n2Cc2ccco2)c(=O)n1-c1ccc(F)cc1	56	0.7	27	96*	-1	-2
N#Cc1ccccc1Sc1ccccc1N	2	0.8	15	-5	-3	4
COc1ccc(OC)c(/C=C/C(=O)N2CCCc3ccccc32)c1	13	0.8	20	23	0	2
